KCNQ1 inh – blocks the human KCNQ1 potassium channel. P51787. CHO-K1 KCNQ1, FluxOR thallium flux fluorescence; stronger effect = higher value. B-score at 10 µM. actives 1.3% (n = 310,000). AID 2642;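 active = compounds whose thallium flux B-score, printed positive for inhibition, exceeds three library SD while starting fluorescence stays within three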;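 note: channel opened by potassium depolarization with thallium stimulus after 20 min compound exposure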
KCNK3 block – human KCNK3 channel inhibition, primary screen | O14649 | CHO-KCNK3 thallium flux, FluxOR fluorescence; stronger effect = lower value | B-score at 10 µM | actives 0.84% (n = 340,000) | AID 602410;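 active = B-score under library mean minus 4 SD, starting fluorescence ratio at most library mean plus 5 SD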;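 note: more negative B-score means stronger inhibition of thallium flux through KCNK3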
hERG rescue – hERG (human) protection from proarrhythmic block. Q12809. activation (rescue from dofetilide block), less the hit threshold, % at 10 µM. CHO-hERG, FluxOR thallium flux, dofetilide IC70 present. actives 0.51% (n = 310,000). AID 1511;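 active = activation above the mean of controls blocked by dofetilide plus 5 SD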;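 note: thallium influx through hERG after potassium depolarization seen as dye fluorescence rise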
KCC2 mod – modulators of human KCC2 chloride dependent transport; Q9H2X9; KCC2 cells, thallium flux FluoZin-2 fluorescence; B-score of Tl+ flux slope (higher = more flux/activation; lower = inhibition) at 10 µM; actives 2.2% (n = 190,000); AID 1456;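 active = thallium flux slope and its plate-corrected score both differing from the plate sample mean at a set confidence after two filtering rounds, in either direction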;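 note: slope of fluorescence scaled to starting intensity during 10 to 20 s after thallium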
Target sequence (Q9H2X9 whole entry, looked up): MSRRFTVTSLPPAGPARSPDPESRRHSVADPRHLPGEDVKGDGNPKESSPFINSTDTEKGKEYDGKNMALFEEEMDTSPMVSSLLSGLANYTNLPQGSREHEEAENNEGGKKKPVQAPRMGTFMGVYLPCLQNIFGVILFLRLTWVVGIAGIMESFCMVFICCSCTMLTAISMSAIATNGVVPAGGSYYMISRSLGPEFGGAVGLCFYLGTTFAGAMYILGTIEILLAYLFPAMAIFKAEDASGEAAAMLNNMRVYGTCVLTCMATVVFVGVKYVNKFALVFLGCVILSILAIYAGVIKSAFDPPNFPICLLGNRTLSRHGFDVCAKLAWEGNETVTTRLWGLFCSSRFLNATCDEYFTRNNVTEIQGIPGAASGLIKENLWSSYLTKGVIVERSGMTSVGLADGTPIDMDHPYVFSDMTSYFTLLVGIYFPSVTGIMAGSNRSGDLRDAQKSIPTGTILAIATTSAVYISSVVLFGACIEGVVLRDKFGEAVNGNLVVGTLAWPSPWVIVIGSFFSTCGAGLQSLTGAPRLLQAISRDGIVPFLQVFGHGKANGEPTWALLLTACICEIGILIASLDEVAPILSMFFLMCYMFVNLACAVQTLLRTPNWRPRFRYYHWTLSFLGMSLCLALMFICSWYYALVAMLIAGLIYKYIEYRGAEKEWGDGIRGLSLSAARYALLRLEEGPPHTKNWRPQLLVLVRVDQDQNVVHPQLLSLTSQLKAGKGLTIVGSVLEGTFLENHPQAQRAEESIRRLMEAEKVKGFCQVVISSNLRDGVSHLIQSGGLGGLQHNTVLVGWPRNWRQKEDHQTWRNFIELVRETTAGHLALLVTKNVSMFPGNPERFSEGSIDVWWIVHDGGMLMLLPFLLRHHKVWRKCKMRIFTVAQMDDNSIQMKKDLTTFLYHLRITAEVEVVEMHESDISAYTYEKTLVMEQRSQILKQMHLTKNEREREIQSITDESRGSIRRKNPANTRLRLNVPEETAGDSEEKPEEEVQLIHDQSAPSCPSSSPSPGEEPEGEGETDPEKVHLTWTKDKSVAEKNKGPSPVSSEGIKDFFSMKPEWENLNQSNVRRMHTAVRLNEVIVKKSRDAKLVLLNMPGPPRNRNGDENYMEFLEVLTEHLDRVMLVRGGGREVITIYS
KCNQ1 pot – human KCNQ1 channel potentiation or activation; CHO-K1 KCNQ1, thallium flux FluxOR fluorescence; stronger effect = higher value; B-score at 10 µM; AID 2648; actives 0.35% (n = 310,000); P51787;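 active = fluorescence ratio B-score, a plate-corrected score, at least three library SD, with initial intensity B-score within 5 SD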
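assay system = CHO-K1 cells stably expressing KCNQ1 | medium = assay buffer, equal DMSO in all wells | timing = 37 °C overnight plating, 90-min dark dye load, 20-min compound pretreatment | measured by = kinetic FluxOR thallium fluorescence, 10-s 1-Hz baseline, 110-s post-stimulus read | measure = fluorescence change relative to baseline, converted to B score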
KCNK9 block – human KCNK9 channel inhibition | Q9NPC2 | HEK293 KCNK9, FluxOR thallium flux fluorescence; stronger effect = lower value | B-score at 10 µM | actives 1.2% (n = 310,000) | AID 488922;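 active = ratio B-score over 3 SD below the library mean, with starting fluorescence within 5 SD of its mean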;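 note: negative B-score means less thallium flux so channel inhibition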
KCC2 secondary – confirmation of human KCC2 transport modulators; shares compounds with KCC2 mod; HEK293-KCC2, thallium flux, FluoZin2 fluorescence; stronger effect = higher value; normalised thallium flux (F/F0 slope) at 10 µM; actives 15% (n = 3,700);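 active = thallium flux slope above the same plate's solvent-only control mean plus 3 SD; inconclusive = the two replicate wells disagree; inactive = no significant difference from solvent-only control wells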
KCC2 bumet counter – thallium flux persisting under bumetanide in KCC2 cells, counter-screen secondary assay | AID 1714 | normalized thallium flux at 10 µM | shares compounds with KCC2 mod | actives 49% (n = 3,700) | HEK293-KCC2 + bumetanide/ouabain, thallium flux FluoZin2; stronger effect = higher value;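 active = thallium entry rate above the same plate's blocked-transporter control wells by more than 3 SD; inconclusive = the two repeat wells disagree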;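 note: raw slope of fluorescence over initial fluorescence between 10 and 20 s after thallium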
KCC2 sec2 – KCC2 (human) modulation, second secondary assay; shares compounds with KCC2 mod; HEK293-KCC2, thallium flux FluoZin2 fluorescence; actives lie on both sides; F/F0 rise rate, 10–20 s post-thallium; normalized thallium flux at 10 µM; actives 23% (n = 3,700); AID 1715;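 active = thallium flux slope more than 3 SD above or below the plate's solvent-only control mean, mostly below; inconclusive = the two repeat wells disagreed; inactive = no significant shift from solvent-only controls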
HEK293 Tl flux – counter-screen for KCC2 modulators: effect in parental HEK293 cells | shares compounds with KCC2 mod | thallium flux FluoZin2, ouabain; baseline-ratio fluorescence slope, 10–20 s after thallium | thallium flux rate (normalised fluorescence) at 10 µM | actives 46% (n = 3,700);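 active = thallium flux rate significantly above the same plate's solvent-only control wells, beyond their mean plus 3 SD; inconclusive = the two replicate wells gave conflicting results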
KCC2 ouabain – modulates human KCC2 on retest with ouabain; shares compounds with KCC2 mod; HEK293-KCC2, thallium flux FluoZin2 fluorescence; bidirectional: low = inhibitor, high = activator; raw Tl+ flux slope (below DMSO = inhibition, above = activation) at 10 µM; actives 48% (n = 3,700);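 active = thallium flux slope beyond 3 SD from same-plate DMSO control mean in most replicates, usually higher, sometimes lower; inconclusive = repeat tests gave conflicting results; inactive = no significant difference from controls in most replicates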;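 note: slope of initial-normalized fluorescence between seconds 10 and 20 after thallium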
HEK293 Tl flux2 – acts in parental HEK cells, second KCC2 counter-screen; shares compounds with KCC2 mod; HEK293 parental, thallium flux FluoZin-2 fluorescence slope; thallium flux slope at 10 µM; actives 33% (n = 3,700); AID 1718;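 active = thallium flux slope above the same plate's solvent-control mean plus 3 SD in both duplicate wells; inconclusive = duplicate wells that disagreed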;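 note: run without ouabain in cells lacking the KCC2 cotransporter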
Hits are given with their value; . = inactive; ? = inconclusive; / = no result shown. Rows were chosen to be rich in hits. Some 4.1% of all compounds tested hit in one or more screens of this group.

SMILES	KCNQ1 inh	KCNK3 block	hERG rescue	KCC2 mod	KCNQ1 pot	KCNK9 block	KCC2 secondary	KCC2 bumet counter	KCC2 sec2	HEK293 Tl flux	KCC2 ouabain	HEK293 Tl flux2
O=C(NC(=S)N1CCN(c2ccccn2)CC1)c1ccccc1	.	.	.	17	.	.	.	0.043	.	0.03	0.039	0.019
COCCNC(=O)C(c1ccc(C)o1)N(Cc1ccc(F)cc1)C(=O)Cn1nnc2ccccc21 (stereo not given)	.	.	.	.	.	.	/	/	/	/	/	/
CC1CN(S(=O)(=O)c2cccc(C(=O)N(Cc3nnc(-c4ccccc4Cl)o3)C3CC3)c2)CC(C)O1 (stereo not given)	.	.	.	/	.	.	/	/	/	/	/	/
COc1ccccc1NC(=O)CSc1nc2sc(C)c(C)c2c(=O)n1C	.	.	.	/	.	.	/	/	/	/	/	/
CCOC(=O)Cc1csc(NC(=S)NC(=O)c2ccc(F)cc2)n1	.	.	.	11	8	.	.	0.039	0.041	0.03	0.046	0.02
CN1CCN(C(=S)NC(=O)c2ccc(C(C)(C)C)cc2)CC1	.	.	.	11	.	.	.	0.018	.	0.016	?	0.015
O=C(O)CCNC(=O)/C(=C\c1ccco1)NC(=O)c1ccco1	.	.	.	/	.	.	/	/	/	/	/	/
Cc1ccccc1NC(=O)COC(=O)c1ccc(S(=O)(=O)N2CCCC2)cc1	/	.	/	/	/	/	/	/	/	/	/	/
CCOC(=O)[C@@H]1[C@H]2COc3ccccc3[C@@H]2N2C(=O)N(c3ccc(C(F)(F)F)cc3)C(=O)[C@@]12C	/	.	/	/	/	/	/	/	/	/	/	/
C=CCc1cccc2cc(C(=O)NNC(=O)c3ccncc3)c(=O)oc12	.	.	.	4.8	.	.	.	.	.	.	.	.
O=S(Cc1ccccc1)Cc1ccccc1	/	.	/	/	/	/	/	/	/	/	/	/
CCOc1ccc(NC2c3ccccc3C(=O)N2Cc2ccco2)cc1 (stereo not given)	.	.	.	-4.2	.	.	.	.	.	0.00505	0.0156	.
Clc1cnc(N/N=C/c2ccco2)c(Cl)c1	.	.	.	.	.	.	/	/	/	/	/	/
COc1ccc(CNC(=O)c2cc3c(=O)n4ccccc4nc3n(Cc3ccco3)c2=N)cc1	/	/	/	.	/	/	/	/	/	/	/	/
CN(C)S(=O)(=O)N(CC(=O)Nc1ccccc1F)c1ccccc1	.	.	.	.	.	.	/	/	/	/	/	/
Cc1cccc(CSCCNC(=O)CCSc2ccccc2)c1	.	.	.	.	.	.	/	/	/	/	/	/
CC(c1ccc(F)cc1)n1c(-c2cccs2)n[nH]c1=S (stereo not given)	.	.	.	5.19	.	.	.	0.0165	.	0.014	?	0.0157
S=c1[nH]nc(-c2ccc(Br)cc2)n1Cc1ccccc1	.	.	.	24	.	.	.	0.027	.	0.026	0.029	?
Cc1cc(C)c(C#N)c(N2CCN(Cc3ccccc3)CC2)n1	.	.	.	-3.73	.	.	.	.	?	.	.	.
Cc1cc(C)c(S(=O)(=O)N2CCN(C(=O)CCn3nc(C)c(C)c3C)CC2)c(C)c1	.	.	.	/	.	.	/	/	/	/	/	/
COc1ccc(/C=C/C(=O)NC(=S)N2CCSCC2)cc1	.	.	.	8.7	.	.	.	0.034	.	0.016	0.025	0.017
CNC(=S)N/N=C(\C)c1ccc(Cl)c(Cl)c1	.	.	.	6.63	.	.	.	0.0324	.	0.0181	0.0317	0.0185
Cc1csc(=O)n1CCC(=O)NCc1ccc(F)cc1	/	.	/	/	/	/	/	/	/	/	/	/
COc1ccc(NC(=O)CN(C)C(=O)CNC(=O)c2ccc3c(c2)OCO3)cc1	.	.	.	/	.	.	/	/	/	/	/	/
COc1cc(OC)cc(C(C(=O)NCc2ccccc2)N(Cc2ccco2)C(=O)c2ccno2)c1 (stereo not given)	.	.	.	-2.8	.	.	.	.	.	.	.	.
SMILES	KCNQ1 inh	KCNK3 block	hERG rescue	KCC2 mod	KCNQ1 pot	KCNK9 block	KCC2 secondary	KCC2 bumet counter	KCC2 sec2	HEK293 Tl flux	KCC2 ouabain	HEK293 Tl flux2
Cc1ccc(/C(O)=C/C(=O)C(=O)NC23CC4CC(CC(C4)C2)C3)cc1	.	.	8.5	86	15	.	.	0.075	.	?	0.0553	0.0199
O=C(Cc1csc(-c2ccccc2)n1)NCc1ccccc1F	.	/	.	.	.	.	/	/	/	/	/	/
NC(=O)C1CC(=O)N(c2ccc(OCC(=O)Nc3ccc(F)cc3)cc2)C1 (stereo not given)	/	.	/	/	/	/	/	/	/	/	/	/
CC(C)OC(=O)c1ccc(NC(=S)NC(=O)c2cncc(Br)c2)cc1	.	.	.	/	.	.	/	/	/	/	/	/
Cc1ccc(-c2csc3ncn(CC(N)=O)c(=O)c23)cc1C	.	.	.	/	.	.	/	/	/	/	/	/
N#Cc1ccsc1NC(=O)CN1CCN(c2ccc(O)cc2)CC1	.	.	.	.	.	.	/	/	/	/	/	/
Cc1ccc(NC(=S)NNC(=O)c2ccccc2OC(F)F)cc1	.	.	.	8.4	.	.	.	0.022	.	0.018	0.028	0.013
COc1ccc(N2CCN(C(=O)CSc3nc4nc(C)cc(C)n4n3)CC2)cc1	/	.	/	/	/	/	/	/	/	/	/	/
N#Cc1cc(C(=O)c2cc(Cl)ccc2O)cn(-c2ccccc2)c1=O	.	.	.	-5	.	.	.	.	.	.	.	.

Screens as filed in PubChem BioAssay.
